# Screening data: PubChem BioAssay, several laboratories
# UPR CHOP act: apoptotic UPR (CHOP) activation; CHO-CHOP luciferase reporter, luminescence; percent of tunicamycin response over DMSO baseline; activation, % at 10 µM; actives 0.34% (n = 330,000);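 active = at 10 µM dose, activation of 40% or more, normalized to positive control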;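 also: 100% = tunicamycin at 10 µg/mL and 0% = DMSO alone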
#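 Dosing – one dose, 10 µM in 0.5% DMSO · System – CHO-CHOP cells, stable luciferase reporter of PERK-eIF2a-CHOP signalling · Input – 500 cells/well · Control set – tunicamycin 10 µg/mL final as positive, DMSO-only wells as negative · Timing – 6 h compound treatment, 37 °C · Measure – % activation vs tunicamycin · Technique – luminescence read with Steady-Glo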
# NS3 helicase inh: HCV NS3 helicase inhibition; inhibition, % at 10.9 µM; actives 0.56% (n = 290,000); AID 1800; NS3 helicase DNA unwinding, Cy5 molecular beacon fluorescence;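 active = inhibition above the mean of all tested compounds plus 3 SD, set per campaign, cut at about 35% in these data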;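 also: 0% = DMSO wells and 100% = thioflavine S control wells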
#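 Assay system: hepatitis C virus NS3 helicase domain fragment enzyme. Also added: annealed dual-labelled DNA beacon duplex, ATP-started. Timing: 1 h reaction at 25 °C, ATP-initiated. Technique: Cy5 fluorescence at 0 and 60 min, beacon hairpin quenching. Evaluation: % inhibition of unwinding. Replication: one well per compound.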
# PfM18AAP inh: PfM18AAP enzyme inhibition; recombinant PfM18AAP, H-Glu-NHMec fluorogenic cleavage; inhibition, % at 7.35 µM; actives 1.2% (n = 290,000);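 active = inhibition above the campaign mean inhibition over all tested compounds plus 3 SD, cut at about 28% in these data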;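 also: 0% = plate median of test compound wells and 100% = 2 mM ZnCl2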
# CHOP inh: CHOP inhibition in unfolded protein response | AID 2732 | CHO-K1 CHOP-promoter luciferase, tunicamycin-induced, 15-18 h | inhibition, % at 10 µM | actives 3.8% (n = 220,000);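 active = compounds that reduced the stress-induced luciferase reporter signal by more than about 70% of percent inhibition, limit read from the data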;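 also: 0% = tunicamycin plus vehicle and 100% = wells without tunicamycin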
# p97 ATPase inh: blocks human p97 ATPase activity. P55072. recombinant p97 ATPase, Kinase-Glo ATP luminescence, 3 h. inhibition, % at 8 µM. actives 0.42% (n = 220,000). AID 1481; in the data active = inhibition above about 15%;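 also: 0% = DMSO vehicle and 100% = wells lacking enzyme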
# Target sequence (P55072 whole entry, looked up): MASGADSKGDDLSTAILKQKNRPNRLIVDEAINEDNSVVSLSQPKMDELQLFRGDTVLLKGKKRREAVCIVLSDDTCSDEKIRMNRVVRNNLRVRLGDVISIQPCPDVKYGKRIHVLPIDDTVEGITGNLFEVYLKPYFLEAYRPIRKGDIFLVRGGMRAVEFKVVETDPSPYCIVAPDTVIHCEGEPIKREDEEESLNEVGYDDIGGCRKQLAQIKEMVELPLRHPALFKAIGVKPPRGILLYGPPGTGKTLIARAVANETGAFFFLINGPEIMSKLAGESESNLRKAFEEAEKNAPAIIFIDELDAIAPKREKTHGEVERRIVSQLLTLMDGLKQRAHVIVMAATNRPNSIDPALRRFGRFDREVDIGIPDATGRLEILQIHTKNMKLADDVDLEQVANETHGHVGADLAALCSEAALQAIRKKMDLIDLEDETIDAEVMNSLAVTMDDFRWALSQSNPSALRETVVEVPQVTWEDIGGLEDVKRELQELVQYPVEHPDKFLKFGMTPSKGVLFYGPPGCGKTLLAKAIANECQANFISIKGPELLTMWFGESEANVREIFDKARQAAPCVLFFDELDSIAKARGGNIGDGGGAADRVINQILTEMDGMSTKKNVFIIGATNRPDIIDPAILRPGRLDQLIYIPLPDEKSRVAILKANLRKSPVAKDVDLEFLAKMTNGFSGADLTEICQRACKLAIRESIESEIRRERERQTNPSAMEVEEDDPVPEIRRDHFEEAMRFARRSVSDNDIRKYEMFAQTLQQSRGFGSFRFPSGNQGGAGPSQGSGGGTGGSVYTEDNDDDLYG
# XBP1 UPR activ: adaptive UPR (XBP1) activation; CHO-XBP1 luciferase reporter, IRE1-XBP1 UPR activation, luminescence; percent of tunicamycin response, DMSO as zero; activation, % at 20 µM; actives 0.33% (n = 330,000); AID 463104;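 active = versus positive control, 20 µM dose yields 30% or more activation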;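 also: 100% = tunicamycin at 10 µg/mL and 0% = DMSO only wells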
#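 Material – CHO cell line with stable XBP1 luciferase reporter · Buffer or medium – F12 plus 10% FBS · Compound – single point, 20 µM final compound, 1% DMSO · Schedule – 16-18 h cell attachment at 37 °C, then 6 h compound exposure · Signal – Steady-Glo luminescence read · Benchmarks – high control tunicamycin 10 µg/mL final, low control DMSO vehicle only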
# NS3 hel confirm: HCV NS3 helicase inhibition, confirmation assay. shares compounds with NS3 helicase inh. NS3 helicase DNA unwinding, Cy5 molecular beacon fluorescence. inhibition, % at 10.9 µM. actives 31% (n = 1,600). AID 1943;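 active = inhibition above the mean of all tested compounds plus 3 SD, cutoff set per campaign, cut at about 36% in these data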
# FID counter trip: displaces DNA intercalator in HCV helicase counter-screen | inhibition, % at 7.9 µM | actives 4% (n = 1,600) | DNA fluorescent intercalator displacement, fluorescence | shares compounds with NS3 helicase inh; in the data active = inhibition above about 37%;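 also: 0% = vehicle and 100% = reference compound; higher means more displacement of ethidium bromide from the DNA hairpin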
# DNA FID DR: DNA intercalator displacement in dose response | fluorescent intercalator displacement from DNA, fluorescence | shares compounds with NS3 helicase inh | AID 2172 | IC50, µM | 120 tested, under 10 active; call rule not given here
# Numbers without * were called inactive; · = not tested or not shown. Only some compounds are listed: those with a hit (about 4.5% of all), similar ones and a draw of the others.
SMILES,UPR CHOP act,NS3 helicase inh,PfM18AAP inh,CHOP inh,p97 ATPase inh,XBP1 UPR activ,NS3 hel confirm,FID counter trip,others
Cc1c(N=C2N=C(NC(=O)NC(C)(C)C)c3ccccc32)c(=O)n(-c2ccccc2)n1C,-2,58*,-8,-12,1,8,-12,-33,
COCCCn1cnnc1SCc1nc2sc(C(C)=O)c(C)c2c(=O)[nH]1,-1,-14,-6,8,4,0,·,·,
Oc1ccc(/C=N/N=C(c2ccccc2)c2ccccc2)c(O)c1O,·,52*,24,70*,8,·,-22,21,
CC(C)(C)c1ccc(OCCn2nc(C(=O)O)c3ccccc3c2=O)cc1,1,-21,4,·,·,0,·,·,
COc1ccc(CCNC(=O)c2cc(-c3ccco3)nc3ccccc23)cc1,1,53*,-32,·,·,1,7,-17,
Cc1cccc(CNCc2ccccc2)c1,2,38*,-14,-2,0,0,-10,9,
CC(=O)SCC(Cc1ccccc1)C(=O)NCC(=O)OCc1ccccc1 (configuration not stated),-1,-9,-5,16,4,-8,·,·,
CCc1nc(SCC(=O)Nc2cc(OC)ccc2OC)c2c(C)c(C)sc2n1,-1,-5,8,·,·,-2,·,·,
CSc1sccc1/C=C(/C#N)C(=O)c1ccco1,-1,38*,31*,·,·,-2,-37,10,
COc1ccc(CP(=O)(c2ccccc2)c2ccccc2)cc1,1,0,-6,·,·,-2,·,·,
O=C(N/C(=C\c1ccccc1)C(=O)N1CCOCC1)c1ccccc1Cl,0,36*,0,·,·,-4,-7,-8,
N#Cc1c(-c2ccccc2)cc(-c2cccs2)nc1SCC(=O)O,-1,39*,4,·,·,-2,68*,-12,
O=C(CSc1nnc(-c2ccco2)n1Cc1ccccc1)c1ccc(F)cc1,2,39*,-9,12,-3,4,74*,-2,
Cc1ccc(SC(CC(=O)c2ccc(F)cc2)C(=O)O)cc1 (configuration not stated),-1,43*,-82,·,·,-3,-23,1,
Cc1cc(=O)[nH]c2c1cnn2Cc1ccccc1,-3,3,0,-11,-1,-3,·,·,
Cc1ccc(C2C(C#N)=C(N)Oc3n[nH]c(-c4cccs4)c32)cc1 (configuration not stated),-1,9,9,-11,-2,-1,·,·,
COc1ccc(Cl)cc1NC(=O)CSc1nc(=O)n(CCN(C)C)c2c1CCCC2,5,·,·,·,·,-2,·,·,
CCCc1nc(SCC(=O)N2CCN(c3ccccc3)CC2)c2c(=O)n(C)c(=O)n(C)c2n1,4,-2,-5,65,7,-2,·,·,
COc1ccc(Nc2cc(C(=O)NCCCN3CCN(C)CC3)c3ccccc3n2)c(OC)c1,2,64*,5,29,1,-3,10,66*,
CCOc1ccc(OCCCCN(C)C)cc1,2,49*,-6,8,4,1,-7,15,
COc1ccc(-c2nc(=S)c3c([nH]2)Oc2ccc(C)cc2C3)cc1O,2,53*,10,31,1,1,12,-16,
Cn1cc(/C=N/n2cnc3sc4c(c3c2=O)CCCC4)c2ccccc21,0,16,-6,0,-2,3,·,·,
Cc1cc(=O)c2cc(Cl)ccc2[nH]1,0,6,-1,0,4,-4,·,·,
O=C(N/N=C/c1cc(Br)c(Br)o1)c1ccc2c(c1)OCCO2,6,37*,19,-32,8,-1,1,4,
O=C(CCN1C(=O)/C(=C/c2ccco2)SC1=S)Nc1ccc(O)cc1C(=O)O,1,42*,7,·,·,-5,66*,13,
SMILES,UPR CHOP act,NS3 helicase inh,PfM18AAP inh,CHOP inh,p97 ATPase inh,XBP1 UPR activ,NS3 hel confirm,FID counter trip,others
Cc1ccc(C(=O)C2=C(O)C(=O)N(Cc3cccnc3)C2c2cccc(Oc3ccccc3)c2)o1 (configuration not stated),3,45*,6,·,·,-3,86*,-37,DNA FID DR=>79
COc1ccc(/C=N/NC(=O)CC(=O)N/N=C/c2ccc(OC)cc2)cc1,1,-1,13,2,7,-6,·,·,
CC1CCN(C(=O)c2ccc3c(c2)OCO3)CC1,-1,-2,-5,·,·,-3,·,·,
COc1cccc(Oc2nccc(N(C)C)c2C#N)c1,2,2,4,21,5,2,·,·,
Cc1ccc(C(=O)N/N=C\c2ccc(-c3ccc(Cl)c(Cl)c3)o2)cn1,1,69*,3,-30,-7,-4,-7,-7,
COc1ccc(NC(=O)C2CCCN(S(=O)(=O)c3cccnc3)C2)c(OC)c1 (configuration not stated),-1,-4,4,41,3,2,·,·,
CCOc1ccc(N2C(=O)C3Sc4[nH]c(=O)sc4C(/C=C/c4ccccc4)C3C2=O)cc1 (configuration not stated),1,37*,3,25,6,-2,62*,9,DNA FID DR=>79
CCn1c(=O)c2sccc2n2c(CCCC(=O)NCCc3ccc(S(N)(=O)=O)cc3)nnc12,4,8,-1,·,·,-8,·,·,
CC(=O)Nc1ccc(-c2csc(Nc3ccccn3)n2)cc1,7,-6,-1,-28,4,1,·,·,
CCCCOc1ccccc1C(=O)NNC(=S)NC(=O)c1ccccc1[N+](=O)[O-],0,40*,3,·,·,-3,51*,-3,DNA FID DR=>79
CCN(C(=O)CSc1cccc[n+]1[O-])C1CCCCC1,1,·,·,·,·,2,·,·,
O=C(CC(SCc1ccco1)c1ccc(O)cc1)c1cccs1 (configuration not stated),4,69*,25,11,-5,6,0,-11,
CC1(C)CC(CCNS(=O)(=O)c2ccccc2)(c2ccccc2)CCO1 (configuration not stated),1,-3,-6,-9,-5,-1,·,·,
CC(=O)Oc1ccc(C(=O)Nc2cccc(-c3nnc(-c4ccco4)o3)c2)cc1,2,51*,2,28,4,0,16,-20,
O=S(=O)(Cc1noc(-c2ccc(Cl)cc2)n1)Cc1ccco1,2,52*,15,-9,9,0,-11,0,
